The values that follow come from ChEMBL document CHEMBL1154934, “Identification of piperazine-bisamide GHSR antagonists for the treatment of obesity” (Bioorg Med Chem Lett, 2010).

In test [1] the target is T1, 5-hydroxytryptamine receptor 2C (Homo sapiens, UniProt P28335).
T1 sequence (P28335 whole entry): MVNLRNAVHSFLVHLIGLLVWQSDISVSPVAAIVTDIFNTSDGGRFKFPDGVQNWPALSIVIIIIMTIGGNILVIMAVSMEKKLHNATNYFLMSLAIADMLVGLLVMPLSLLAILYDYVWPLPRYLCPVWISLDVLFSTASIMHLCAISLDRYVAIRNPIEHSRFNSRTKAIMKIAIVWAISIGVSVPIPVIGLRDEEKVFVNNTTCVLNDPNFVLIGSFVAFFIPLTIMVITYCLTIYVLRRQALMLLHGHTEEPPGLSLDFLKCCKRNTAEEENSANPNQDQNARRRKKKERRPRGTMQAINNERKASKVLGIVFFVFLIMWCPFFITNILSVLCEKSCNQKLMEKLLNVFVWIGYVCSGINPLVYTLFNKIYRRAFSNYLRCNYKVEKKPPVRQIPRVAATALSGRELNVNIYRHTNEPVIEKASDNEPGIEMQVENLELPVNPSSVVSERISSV
Kind of test: Inhibition of 5HT2C (receptor).

Test [2] addresses Muscarinic acetylcholine receptor M3 (Homo sapiens, UniProt P20309). Kind of test: Inhibition of muscarinic M3 receptor.
Test [3] concerns the target Kappa-type opioid receptor (Homo sapiens, UniProt P41145). Kind of test: Inhibition of kappa opioid receptor.
The target in a further test is Mu-type opioid receptor (Homo sapiens, UniProt P35372). Kind of test: Inhibition of mu opioid receptor.
Sequence of Mu-type opioid receptor (P35372 whole entry): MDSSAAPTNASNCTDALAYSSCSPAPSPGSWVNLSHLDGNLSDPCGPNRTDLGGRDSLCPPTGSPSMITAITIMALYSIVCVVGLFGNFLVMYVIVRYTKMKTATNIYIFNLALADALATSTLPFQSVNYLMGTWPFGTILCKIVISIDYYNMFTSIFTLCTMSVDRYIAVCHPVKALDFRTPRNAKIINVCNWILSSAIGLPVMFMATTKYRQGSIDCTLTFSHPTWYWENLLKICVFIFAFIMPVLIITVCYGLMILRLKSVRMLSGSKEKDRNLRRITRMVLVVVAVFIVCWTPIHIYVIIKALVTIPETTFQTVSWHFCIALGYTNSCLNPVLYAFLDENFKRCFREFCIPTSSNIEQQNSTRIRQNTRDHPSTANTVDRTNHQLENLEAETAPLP
Test [4] concerns the target Sodium-dependent noradrenaline transporter (Homo sapiens, UniProt P23975). Kind of test: Inhibition of NET.
The target of the next test is Histamine H2 receptor (Homo sapiens, UniProt P25021). Kind of test: Inhibition of histamine H2 receptor.
Sequence of Histamine H2 receptor (P25021 whole entry): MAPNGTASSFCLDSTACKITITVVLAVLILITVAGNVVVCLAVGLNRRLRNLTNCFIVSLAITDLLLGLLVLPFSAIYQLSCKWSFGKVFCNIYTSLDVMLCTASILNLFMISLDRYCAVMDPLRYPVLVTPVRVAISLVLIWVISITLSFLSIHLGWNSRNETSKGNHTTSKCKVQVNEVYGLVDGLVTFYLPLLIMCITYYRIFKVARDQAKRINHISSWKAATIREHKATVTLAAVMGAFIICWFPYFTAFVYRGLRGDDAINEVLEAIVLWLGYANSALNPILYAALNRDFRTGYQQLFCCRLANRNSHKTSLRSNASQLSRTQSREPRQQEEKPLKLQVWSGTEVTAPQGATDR
The target in test [5] is T2, Alpha-2A adrenergic receptor (Homo sapiens, UniProt P08913).
T2 sequence (P08913 whole entry): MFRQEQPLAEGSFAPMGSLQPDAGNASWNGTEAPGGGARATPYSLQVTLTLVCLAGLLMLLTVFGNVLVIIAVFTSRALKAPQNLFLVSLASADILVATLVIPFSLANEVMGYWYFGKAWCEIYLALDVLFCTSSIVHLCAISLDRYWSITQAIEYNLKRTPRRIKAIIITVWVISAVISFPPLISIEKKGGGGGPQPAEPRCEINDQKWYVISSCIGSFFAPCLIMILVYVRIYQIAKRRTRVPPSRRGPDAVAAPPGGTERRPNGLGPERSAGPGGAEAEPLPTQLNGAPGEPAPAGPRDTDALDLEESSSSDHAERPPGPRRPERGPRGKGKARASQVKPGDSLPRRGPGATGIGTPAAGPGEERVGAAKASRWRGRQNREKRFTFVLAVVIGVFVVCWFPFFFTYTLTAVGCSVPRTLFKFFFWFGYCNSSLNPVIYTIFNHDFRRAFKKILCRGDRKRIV
Kind of test: Inhibition of alpha2A adrenergic receptor.

Test [6] addresses Sodium-dependent dopamine transporter (Homo sapiens, UniProt Q01959). Kind of test: Inhibition of DAT.
For another test, the target named is D(3) dopamine receptor (Homo sapiens, UniProt P35462). Kind of test: Inhibition of dopamine D3 receptor.
The target in another test is D(2) dopamine receptor (Homo sapiens, UniProt P14416). Kind of test: Inhibition of dopamine D2 receptor.
Sequence of D(2) dopamine receptor (P14416 whole entry): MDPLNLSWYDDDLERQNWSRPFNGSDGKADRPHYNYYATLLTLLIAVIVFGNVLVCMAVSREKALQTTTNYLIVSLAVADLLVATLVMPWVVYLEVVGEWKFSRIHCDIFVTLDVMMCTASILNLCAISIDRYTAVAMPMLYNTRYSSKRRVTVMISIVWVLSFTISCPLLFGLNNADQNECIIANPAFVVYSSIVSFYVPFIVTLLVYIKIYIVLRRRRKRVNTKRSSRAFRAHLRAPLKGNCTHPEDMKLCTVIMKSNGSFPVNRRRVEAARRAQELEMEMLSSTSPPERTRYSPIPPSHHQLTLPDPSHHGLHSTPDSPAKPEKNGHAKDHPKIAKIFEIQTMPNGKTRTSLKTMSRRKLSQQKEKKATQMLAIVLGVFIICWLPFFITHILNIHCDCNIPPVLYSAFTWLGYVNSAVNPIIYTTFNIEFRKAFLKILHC
Test [7] concerns the target Sodium-dependent serotonin transporter (Homo sapiens, UniProt P31645). Kind of test: Inhibition of SERT.
The target in test [8] is T3, Growth hormone secretagogue receptor type 1 (Homo sapiens, UniProt Q92847). Kind of test: Antagonist activity at human GHSR expressed in CHOK1 cells assessed as inhibition of ghrelin-induced intracellular calcium flux by aequorin flash luminescence assay. The class given is functional, cell-based, CHO-K1. The method in brief:
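Aequorin flash luminescence in CHO-K1 cells stably co-expressing human ghrelin receptor and aequorin. […] IC50 values are means of three determinations.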

In test [9] the target is 5-hydroxytryptamine receptor 2A (Homo sapiens, UniProt P28223). Kind of test: Inhibition of 5HT2A (receptor).
Sequence of 5-hydroxytryptamine receptor 2A (P28223 whole entry): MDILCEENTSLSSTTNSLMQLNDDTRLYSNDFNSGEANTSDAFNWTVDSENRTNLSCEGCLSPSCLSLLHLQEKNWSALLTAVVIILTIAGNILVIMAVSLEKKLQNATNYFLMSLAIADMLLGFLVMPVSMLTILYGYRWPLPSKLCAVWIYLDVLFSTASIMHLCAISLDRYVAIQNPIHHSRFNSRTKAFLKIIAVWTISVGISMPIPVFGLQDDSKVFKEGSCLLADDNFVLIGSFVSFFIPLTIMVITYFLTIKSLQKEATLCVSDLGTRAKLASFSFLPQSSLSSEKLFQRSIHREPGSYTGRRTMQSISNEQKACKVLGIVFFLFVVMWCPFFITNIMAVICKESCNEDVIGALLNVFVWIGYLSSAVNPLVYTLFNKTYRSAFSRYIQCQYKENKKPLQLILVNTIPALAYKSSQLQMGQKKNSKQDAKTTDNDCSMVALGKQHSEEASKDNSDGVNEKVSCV
For test [10], the target named is T3, Growth hormone secretagogue receptor type 1. Kind of test: Agonist activity at human GHSR expressed in CHO cells assessed as increase in ghrelin-induced [3H]IP accumulation at 10 uM after 1 hr by scintillation counting relative to ghrelin. The class given is functional, cell-based. The gist of the method: (§1)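 CHO cells stably expressing human or rat GHSR labelled 12 h with 3H-inositol (1 µCi/mL in DMEM), then exposed to ghrelin or compound at 37 °C for 1.0 h. Lysis with 20 mM formic acid, 4 °C, 4 h. Extract taken onto SPA beads, 12 h in the dark, then radioactivity counted. IP accumulation expressed as % of maximal ghrelin response at 10, 1.0 and 0.1 µM.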

A short description of test [11]: Induction of growth hormone release from Sprague-Dawley rat pituitary cells at 1 uM after 20 mins by RIA assay relative to ghrelin. The class given is functional, Pituitary gland cell. The method in brief: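 Pituitary cells from 6–8-week-old male SD rats plated on poly-D-lysine and cultured 3 days at 37 °C. Washed with DMEM assay buffer (20 mM Hepes, 0.3% BSA) and held 5 min at 37 °C. Treated with rat ghrelin or compound for 20 min, then GH release measured as % of maximal ghrelin response. Means of three determinations.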

The target in test [12] is Growth hormone secretagogue receptor type 1 (Rattus norvegicus) (UniProt O08725). Kind of test: Agonist activity at rat GHSR expressed in CHO cells assessed as increase in ghrelin-induced [3H]IP accumulation at 10 uM after 1 hr by scintillation counting relative to ghrelin. The class given is functional, cell-based. The method in brief: as §1
Sequence of Growth hormone secretagogue receptor type 1 (Rattus norvegicus) (O08725 whole entry): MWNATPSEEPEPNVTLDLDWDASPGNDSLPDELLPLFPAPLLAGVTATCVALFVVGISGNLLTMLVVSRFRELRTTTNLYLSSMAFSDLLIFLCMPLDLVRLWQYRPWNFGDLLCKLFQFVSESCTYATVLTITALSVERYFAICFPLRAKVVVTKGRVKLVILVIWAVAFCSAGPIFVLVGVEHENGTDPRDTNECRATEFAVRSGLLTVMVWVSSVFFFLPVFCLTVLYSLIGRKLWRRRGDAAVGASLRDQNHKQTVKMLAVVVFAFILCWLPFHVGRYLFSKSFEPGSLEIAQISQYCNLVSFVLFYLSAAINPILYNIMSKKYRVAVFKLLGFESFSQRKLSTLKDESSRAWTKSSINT

Bounds are passed on as bounds.

Sequence of Sodium-dependent serotonin transporter (P31645 whole entry): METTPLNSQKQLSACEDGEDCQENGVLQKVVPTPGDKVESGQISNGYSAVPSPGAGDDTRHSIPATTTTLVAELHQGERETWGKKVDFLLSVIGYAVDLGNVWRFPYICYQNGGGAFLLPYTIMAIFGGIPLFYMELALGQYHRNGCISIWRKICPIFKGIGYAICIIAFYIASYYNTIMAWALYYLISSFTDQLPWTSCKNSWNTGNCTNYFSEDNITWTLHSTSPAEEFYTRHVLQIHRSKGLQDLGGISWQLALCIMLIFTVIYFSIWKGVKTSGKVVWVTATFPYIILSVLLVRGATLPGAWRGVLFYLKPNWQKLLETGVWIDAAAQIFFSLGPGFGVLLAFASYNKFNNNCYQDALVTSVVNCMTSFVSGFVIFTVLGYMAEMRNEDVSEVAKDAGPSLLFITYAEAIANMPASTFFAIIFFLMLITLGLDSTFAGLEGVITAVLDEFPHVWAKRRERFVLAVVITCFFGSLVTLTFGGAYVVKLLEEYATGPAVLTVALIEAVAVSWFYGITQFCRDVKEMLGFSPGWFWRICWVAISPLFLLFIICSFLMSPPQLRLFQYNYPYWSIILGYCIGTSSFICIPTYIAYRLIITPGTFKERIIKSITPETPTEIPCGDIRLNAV
Sequence of Muscarinic acetylcholine receptor M3 (P20309 whole entry): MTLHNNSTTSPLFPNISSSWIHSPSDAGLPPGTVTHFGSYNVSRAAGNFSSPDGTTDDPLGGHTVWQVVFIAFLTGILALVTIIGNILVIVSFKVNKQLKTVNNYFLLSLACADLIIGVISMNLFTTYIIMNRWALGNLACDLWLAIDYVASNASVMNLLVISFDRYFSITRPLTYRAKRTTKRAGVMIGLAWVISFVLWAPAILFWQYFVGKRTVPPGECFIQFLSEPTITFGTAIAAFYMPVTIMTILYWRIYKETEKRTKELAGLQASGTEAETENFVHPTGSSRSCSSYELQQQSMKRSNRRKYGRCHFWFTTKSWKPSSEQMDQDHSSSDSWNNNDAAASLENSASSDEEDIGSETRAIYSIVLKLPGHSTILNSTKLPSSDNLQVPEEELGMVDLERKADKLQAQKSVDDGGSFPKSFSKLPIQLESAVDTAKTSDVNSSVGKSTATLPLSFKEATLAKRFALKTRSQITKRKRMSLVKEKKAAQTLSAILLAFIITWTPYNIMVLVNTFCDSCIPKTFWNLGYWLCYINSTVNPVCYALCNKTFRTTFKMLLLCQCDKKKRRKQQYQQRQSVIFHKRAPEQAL
Sequence of Sodium-dependent dopamine transporter (Q01959 whole entry): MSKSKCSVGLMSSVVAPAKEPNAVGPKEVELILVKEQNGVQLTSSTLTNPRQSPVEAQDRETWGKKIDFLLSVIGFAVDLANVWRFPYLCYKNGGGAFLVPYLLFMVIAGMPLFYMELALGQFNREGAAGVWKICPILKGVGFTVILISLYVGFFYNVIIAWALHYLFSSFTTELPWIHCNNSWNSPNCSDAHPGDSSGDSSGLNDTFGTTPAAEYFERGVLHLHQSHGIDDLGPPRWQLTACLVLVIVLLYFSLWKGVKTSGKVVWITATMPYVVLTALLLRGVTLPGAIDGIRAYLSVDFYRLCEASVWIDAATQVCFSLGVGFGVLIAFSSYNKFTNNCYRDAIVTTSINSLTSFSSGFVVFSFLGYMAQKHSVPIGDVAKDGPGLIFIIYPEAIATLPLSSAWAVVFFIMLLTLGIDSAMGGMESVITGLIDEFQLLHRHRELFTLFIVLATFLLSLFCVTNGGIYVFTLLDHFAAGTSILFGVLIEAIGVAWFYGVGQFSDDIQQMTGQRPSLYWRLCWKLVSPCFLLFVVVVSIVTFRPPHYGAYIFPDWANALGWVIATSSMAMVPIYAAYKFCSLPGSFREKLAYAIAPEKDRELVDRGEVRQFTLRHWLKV
Sequence of Kappa-type opioid receptor (P41145 whole entry): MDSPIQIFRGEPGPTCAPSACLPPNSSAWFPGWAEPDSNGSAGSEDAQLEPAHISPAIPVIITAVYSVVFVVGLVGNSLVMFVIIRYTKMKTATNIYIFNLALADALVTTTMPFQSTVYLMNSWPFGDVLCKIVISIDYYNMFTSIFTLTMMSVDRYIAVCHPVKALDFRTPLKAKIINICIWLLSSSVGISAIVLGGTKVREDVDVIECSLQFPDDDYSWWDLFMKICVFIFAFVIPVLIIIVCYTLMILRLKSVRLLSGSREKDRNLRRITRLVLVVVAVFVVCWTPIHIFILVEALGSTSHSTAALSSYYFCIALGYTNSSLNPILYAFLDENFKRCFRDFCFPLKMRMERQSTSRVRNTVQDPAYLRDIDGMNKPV
Sequence of Sodium-dependent noradrenaline transporter (P23975 whole entry): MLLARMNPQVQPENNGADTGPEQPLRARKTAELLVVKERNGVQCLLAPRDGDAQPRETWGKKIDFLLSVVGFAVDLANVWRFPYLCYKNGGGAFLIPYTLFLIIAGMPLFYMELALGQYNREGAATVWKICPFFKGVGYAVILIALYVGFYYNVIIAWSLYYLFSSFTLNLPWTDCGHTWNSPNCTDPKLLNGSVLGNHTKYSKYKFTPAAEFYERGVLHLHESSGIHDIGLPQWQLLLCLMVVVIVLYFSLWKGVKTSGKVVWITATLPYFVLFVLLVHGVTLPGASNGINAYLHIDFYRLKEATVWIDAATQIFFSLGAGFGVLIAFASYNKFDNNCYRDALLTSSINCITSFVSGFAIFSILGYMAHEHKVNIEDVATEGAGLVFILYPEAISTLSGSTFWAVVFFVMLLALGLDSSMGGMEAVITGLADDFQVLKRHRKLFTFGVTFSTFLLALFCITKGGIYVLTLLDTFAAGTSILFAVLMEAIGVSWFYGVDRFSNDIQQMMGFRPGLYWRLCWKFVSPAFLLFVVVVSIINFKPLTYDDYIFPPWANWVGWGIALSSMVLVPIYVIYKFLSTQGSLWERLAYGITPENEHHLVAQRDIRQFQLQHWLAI

Regarding `C[C@H]1CN(C(=O)c2ccc(-c3ccc(OC(F)(F)F)cc3)cc2)CCN1C(=O)c1ccc2cc[nH]c2c1`, the inhibitory constant (Ki) (in [1]; in test [2]; in [3]; at Mu-type opioid receptor; in [4]; on Histamine H2 receptor) was > 10 µM in each case. The Ki (in test [5]; in test [6]; on D(3) dopamine receptor; on D(2) dopamine receptor; in test [7]; in [9]) was > 10 µM in each case. Moreover, in [8], the 50% inhibitory concentration (IC50) (in general, the concentration needed to halve the response being measured) came out at 0.136 µM.
As to `C[C@H]1CN(C(=O)c2ccc(-c3ccccc3C(F)(F)F)cc2)CCN1C(=O)c1ccc2cc[nH]c2c1`, the Ki (in test [1]; in test [2]; in test [3]; on Mu-type opioid receptor; in test [4]; on Histamine H2 receptor) was > 10 µM throughout. Besides, the Ki (in test [5]; in test [6]; at D(3) dopamine receptor; at D(2) dopamine receptor; in test [7]; in test [9]) was > 10 µM throughout. The concentration for half-maximal inhibition (IC50) in [8] came to 0.0041 µM. Also, the Activity stood at 24% in [10], 21% in test [11] and 28% in [12].
Consider `C[C@H]1CN(C(=O)c2ccc(-c3ccc(F)cc3)cc2)CCN1C(=O)c1ccc2cc[nH]c2c1`, for which the Ki (in test [1]; in test [2]; in [3]; on Mu-type opioid receptor; in test [4]; at Histamine H2 receptor) was > 10 µM in each case. Also, the Ki (in [5]; in test [6]; at D(3) dopamine receptor; at D(2) dopamine receptor; in test [7]; in [9]) was > 10 µM in each case. In addition, the IC50 in test [8] is 0.064 µM.
Regarding `COc1cccc(-c2ccc(C(=O)N3CCN(C(=O)c4ccc5cc[nH]c5c4)[C@H](C)C3)cc2)c1`, the Ki (in [1]; in test [2]; in test [3]; at Mu-type opioid receptor; in [4]; on Histamine H2 receptor) was > 10 µM throughout. Moreover, the Ki (in test [5]; in test [6]; at D(3) dopamine receptor; on D(2) dopamine receptor; in test [7]; in test [9]) was > 10 µM each time. The IC50 in test [8] came to 0.64 µM.
For the compound `C[C@H]1CN(C(=O)c2ccc(-c3cccc(OC(F)(F)F)c3)cc2)CCN1C(=O)c1ccc2cc[nH]c2c1`, the inhibition constant Ki (in test [1]; in test [2]; in test [3]; at Mu-type opioid receptor; in test [4]; on Histamine H2 receptor) was > 10 µM each time. Besides, the Ki (in [5]; in test [6]; at D(3) dopamine receptor; at D(2) dopamine receptor; in test [7]; in test [9]) was > 10 µM each time. The IC50 in test [8] was 0.0465 µM.
Regarding `C[C@H]1CN(C(=O)c2ccc(-c3cccc(C(F)(F)F)c3)cc2)CCN1C(=O)c1ccc2cc[nH]c2c1`, the Ki (in [1]; in [2]; in test [3]; at Mu-type opioid receptor; in test [4]; at Histamine H2 receptor) was > 10 µM throughout. Further, the Ki (in test [5]; in test [6]; at D(3) dopamine receptor; at D(2) dopamine receptor; in test [7]; in test [9]) was > 10 µM each time. In test [8], the IC50 was 0.077 µM.
For `C[C@H]1CN(C(=O)c2ccc(-c3ccccc3Cl)cc2)CCN1C(=O)c1ccc2cc[nH]c2c1`, the Ki (in test [1]; in test [2]; in test [3]; at Mu-type opioid receptor; in test [4]; on Histamine H2 receptor) was > 10 µM each time. In addition, the Ki (in [5]; in test [6]; at D(3) dopamine receptor; on D(2) dopamine receptor; in test [7]; in test [9]) was > 10 µM throughout. The IC50 in test [8] amounted to 0.0021 µM. In addition, the Activity in test [10] was found to be 35%; in test [11], 24%; in test [12], 32%.
For `COc1ccccc1-c1ccc(C(=O)N2CCN(C(=O)c3ccc4cc[nH]c4c3)[C@@H](C)C2)cc1`, the Ki (in test [1]; in test [2]; in test [3]; on Mu-type opioid receptor; in test [4]; at Histamine H2 receptor) was > 10 µM throughout. Moreover, the Ki (in test [5]; in test [6]; on D(3) dopamine receptor; at D(2) dopamine receptor; in [7]; in test [9]) was > 10 µM each time. Besides, the IC50 in test [8] amounted to 0.026 µM.
With `C[C@H]1CN(C(=O)c2ccc(-c3cccc(F)c3)cc2)CCN1C(=O)c1ccc2cc[nH]c2c1`, the Ki (in test [1]; in [2]; in test [3]; at Mu-type opioid receptor; in test [4]; at Histamine H2 receptor) was > 10 µM throughout. Also, the Ki (in test [5]; in test [6]; at D(3) dopamine receptor; at D(2) dopamine receptor; in test [7]; in test [9]) was > 10 µM each time. In [8], the 50% inhibitory concentration (IC50) turned out to be 0.147 µM.
On to `C[C@H]1CN(C(=O)c2ccc(-c3ccccc3)cc2)CCN1C(=O)c1ccc2cc[nH]c2c1`, for which the Ki (in test [1]; in test [2]; in test [3]; on Mu-type opioid receptor; in [4]; at Histamine H2 receptor) was > 10 µM throughout. Further, the inhibition constant Ki (in [5]; in test [6]; at D(3) dopamine receptor; on D(2) dopamine receptor; in [7]; in test [9]) was > 10 µM throughout. Moreover, the half-inhibitory concentration (IC50) in [8] turned out to be 0.006 µM. Besides, the Activity in [10] was found to be 29%; in test [12], 26%.
As for `COc1ccc(-c2ccc(C(=O)N3CCN(C(=O)c4ccc5cc[nH]c5c4)[C@@H](C)C3)cc2)cc1`, the Ki (in test [1]; in test [2]; in [3]; on Mu-type opioid receptor; in test [4]; on Histamine H2 receptor) was > 10 µM each time. The inhibition constant (Ki) (in [5]; in test [6]; on D(3) dopamine receptor; on D(2) dopamine receptor; in [7]; in [9]) was > 10 µM each time. In addition, in test [8], the half-maximal inhibitory concentration (IC50) turned out to be 0.007 µM. Also, the Activity in [10] came out at 33%; in test [12], 34%.
